Results reported in ChEMBL document CHEMBL1944618, “Synthesis and antifungal activity of a new series of 2-(1H-imidazol-1-yl)-1-phenylethanol derivatives” (Eur J Med Chem, 2012).
Converted amounts (≈) assume the structure as drawn.

Legend:
Candida albicans [1] = assay: Antifungal activity against Candida albicans ATCC 24433 after 48 hrs by M27-A3 CLSI method; assay type: functional
Method in brief: (§1)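 Broth microdilution in RPMI 1640, two-fold serial dilutions, final test range 0.125–64 µg mL-1 (fluconazole reference 0.0078–128 µg mL-1). Inoculum 1.0×10^3–1.5×10^3 cells mL-1 from yeasts grown 24 h at 35 °C on Sabouraud dextrose agar. Incubation 35 °C, read at 48 h. MIC = lowest concentration giving >50% turbidity decrease versus growth control. Run three times in triplicate. C. parapsilosis ATCC22019 served as QC.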

Candida tropicalis [2] = assay: Antifungal activity against Candida tropicalis PMC 0910 after 48 hrs by M27-A3 CLSI method; assay type: functional; conditions: PMC 0910, 48 h; method in brief: as §1
Candida albicans [3] = assay: Antifungal activity against Candida albicans ATCC 10231 after 48 hrs by M27-A3 CLSI method; assay type: functional; conditions: ATCC 10231, 48 h; method in brief: as §1
Candida tropicalis [4] = assay: Antifungal activity against Candida tropicalis DSM 11953 after 48 hrs by M27-A3 CLSI method; assay type: functional; conditions: DSM 11953, 48 h; method in brief: as §1
Pichia kudriavzevii [5] = assay: Antifungal activity against Candida krusei DSM 6128 after 48 hrs by M27-A3 CLSI method; assay type: functional; conditions: DSM 6128, 48 h; method in brief: as §1
Candida albicans [6] = assay: Antifungal activity against Candida albicans ATCC 76615 after 48 hrs by M27-A3 CLSI method; assay type: functional; conditions: ATCC 76615, 48 h; method in brief: as §1
Candida albicans [7] = assay: Antifungal activity against Candida albicans ATCC 3153 after 48 hrs by M27-A3 CLSI method; assay type: functional; conditions: ATCC 3153, 48 h; method in brief: as §1
Nakaseomyces glabratus = assay: Antifungal activity against Candida glabrata PMC 0805 after 48 hrs by M27-A3 CLSI method; assay type: functional; conditions: PMC 0805, 48 h; method in brief: as §1
Candida = assay: Antifungal activity against Candida sp. after 48 hrs by M27-A3 CLSI method; assay type: functional; method in brief: as §1
Candida parapsilosis [8] = assay: Antifungal activity against Candida parapsilosis DSM 11224 after 48 hrs by M27-A3 CLSI method; assay type: functional; method in brief: as §1
Candida albicans [9] = assay: Antifungal activity against Candida albicans after 48 hrs by M27-A3 CLSI method; assay type: functional; method in brief: as §1
Pichia kudriavzevii [10] = assay: Antifungal activity against Candida krusei PMC 0613 after 48 hrs by M27-A3 CLSI method; assay type: functional; method in brief: as §1
Candida parapsilosis [11] = assay: Antifungal activity against Candida parapsilosis ATCC 22019 after 48 hrs by M27-A3 CLSI method; assay type: functional; conditions: Lodderomyces parapsilosis, ATCC 22019, 48 h; method in brief: as §1
Candida tropicalis [12] = assay: Antifungal activity against Candida tropicalis DSM11953 after 48 hrs by M27-A3 CLSI method
[13] = Candida albicans, ATCC 24433, 48 h, read-out: MIC
[14] = Lodderomyces parapsilosis, DSM 11224, 48 h, read-out: MIC
[15] = Pichia kudriavzevii, PMC 0613, 48 h, read-out: MIC

Compound | MIC (Candida albicans [1]; [13]) [µg/mL] | MIC (Candida tropicalis [2]) [µg/mL] | MIC (Candida albicans [3]) [µg/mL] | MIC (Candida tropicalis [4]) [µg/mL] | MIC (Pichia kudriavzevii [5]) [µg/mL] | MIC (Candida albicans [6]) [µg/mL] | MIC (Candida albicans [7]) [µg/mL] | MIC (Nakaseomyces glabratus) [µg/mL] | MIC (Candida) [µg/mL] | MIC50 (Candida) [µg/mL] | MIC90 (Candida) [µg/mL] | MIC (Candida parapsilosis [8]; [14]) [µg/mL] | MIC (Candida albicans [9]) [µg/mL] | MIC50 (Candida albicans [9]) [µg/mL] | MIC90 (Candida albicans [9]) [µg/mL] | MIC (Pichia kudriavzevii [10]; [15]) [µg/mL] | MIC (Candida parapsilosis [11]) [µg/mL] | also measured
Cl.O=C(OC(Cn1ccnc1)c1ccc(Cl)cc1)c1cccc(C(F)(F)F)c1 (racemic) | 8 | 0.5 | 4 | 32 | 32 | > 64 | 8 | 32 | 43.8 | 32 | 128 | 8 | 46.3 | 8 | 16 | 32 | > 64 | 
OC(Cn1ccnc1)c1ccccc1 (racemic) | 64 (≈ 340 µM) | > 64 | > 64 | 64 (≈ 340 µM) | > 64 | > 64 | ≥ 64 | > 64 | 98.5 (≈ 523 µM) | 64 (≈ 340 µM) | 128 (≈ 680 µM) | ≥ 64 | 107 (≈ 567 µM) | 128 (≈ 680 µM) | 128 (≈ 680 µM) | > 64 | ≥ 64 | 
CC(C)c1ccc(NC(=O)OC(Cn2ccnc2)c2ccc(Cl)cc2)cc1 (racemic) | 16 (≈ 41.7 µM) | > 64 | 4 (≈ 10.4 µM) | > 64 | > 64 | > 64 | 16 (≈ 41.7 µM) | > 64 | 115 (≈ 299 µM) | 128 (≈ 333 µM) | 128 (≈ 333 µM) | > 64 | 60 (≈ 156 µM) | 64 (≈ 167 µM) | 128 (≈ 333 µM) | > 64 | > 64 | 
O=C(OC(Cn1ccnc1)c1ccc(F)cc1)c1ccc(-c2ccccc2)cc1 (single isomer, unassigned; (+)) |  |  |  |  |  |  |  |  |  |  |  |  |  |  |  |  |  | MIC (Candida albicans [1]): 64 µg/mL (≈ 166 µM); MIC (Candida tropicalis [12]): 32 µg/mL (≈ 82.8 µM); MIC (Candida parapsilosis [8]): 35.55 µg/mL (≈ 92 µM); MIC (Pichia kudriavzevii [10]): 64 µg/mL (≈ 166 µM)
OC(Cn1ccnc1)c1ccc(Cl)cc1 (racemic) | > 64 | > 64 | > 64 | > 64 | > 64 | > 64 | > 32 | > 64 | 108 (≈ 485 µM) | 128 (≈ 575 µM) | 128 (≈ 575 µM) | 64 (≈ 287 µM) | 112 (≈ 503 µM) | 128 (≈ 575 µM) | 128 (≈ 575 µM) | 16 (≈ 71.9 µM) | > 64 | 
CC(C)c1ccc(NC(=O)OC(Cn2ccnc2)c2ccc(F)cc2)cc1 (racemic) | 1 (≈ 2.72 µM) | 4 (≈ 10.9 µM) | 2 (≈ 5.44 µM) | > 64 | 16 (≈ 43.5 µM) | ≥ 64 | 16 (≈ 43.5 µM) | > 64 | 68.4 (≈ 186 µM) | 4 (≈ 10.9 µM) | 128 (≈ 348 µM) | 16 (≈ 43.5 µM) | 39.6 (≈ 108 µM) | 16 (≈ 43.5 µM) | 64 (≈ 174 µM) | 64 (≈ 174 µM) | > 64 | 
O=C(COc1ccccc1)OC(Cn1ccnc1)c1ccc(Cl)cc1 (racemic) | 2 (≈ 5.61 µM) | 4 (≈ 11.2 µM) | 4 (≈ 11.2 µM) | > 64 | > 64 | > 64 | 16 (≈ 44.8 µM) | 16 (≈ 44.8 µM) | 51.3 (≈ 144 µM) | 16 (≈ 44.8 µM) | 128 (≈ 359 µM) | 8 (≈ 22.4 µM) | 67.7 (≈ 190 µM) | 64 (≈ 179 µM) | 128 (≈ 359 µM) | 16 (≈ 44.8 µM) | 32 (≈ 89.7 µM) | 
O=C(OC(Cn1ccnc1)c1ccccc1)c1ccc(C(F)(F)F)cc1 (racemic) | 8 (≈ 22.2 µM) | 4 (≈ 11.1 µM) | 8 (≈ 22.2 µM) | 16 (≈ 44.4 µM) | > 64 | ≥ 64 | 8 (≈ 22.2 µM) | 8 (≈ 22.2 µM) | 55.5 (≈ 154 µM) | 32 (≈ 88.8 µM) | 128 (≈ 355 µM) | 32 (≈ 88.8 µM) | 33.1 (≈ 91.9 µM) | 8 (≈ 22.2 µM) | 64 (≈ 178 µM) | 64 (≈ 178 µM) | 64 (≈ 178 µM) | 
CC(C)c1ccc(NC(=O)OC(Cn2ccnc2)c2ccccc2)cc1 (racemic) | 32 (≈ 91.6 µM) | 64 (≈ 183 µM) | 64 (≈ 183 µM) | > 64 | > 64 | ≥ 64 | ≥ 64 | > 64 | 107 (≈ 305 µM) | 128 (≈ 366 µM) | 128 (≈ 366 µM) | > 64 | 77.7 (≈ 222 µM) | 64 (≈ 183 µM) | 128 (≈ 366 µM) | 64 (≈ 183 µM) | 64 (≈ 183 µM) | 
